Source: ChEMBL document CHEMBL2203170, “Synthesis, DNA-PK inhibition, anti-platelet activity studies of 2-(N-substituted-3-aminopyridine)-substituted-1,3-benzoxazines and DNA-PK and PI3K inhibition, homology modelling studies of 2-morpholino-(7,8-di and 8-substituted)-1,3-benzoxazines” (Eur J Med Chem, 2012)

Experiments:
[1] = Antiplatelet activity against human platelet assessed as inhibition of collagen-induced platelet aggregation incubated for 2 mins before collagen induction by two-channel platelet aggregometer; assay type: functional, cell-based
In short: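 Venous blood from healthy, drug-free volunteers collected into trisodium citrate 22.0 g/L. Aggregation was measured optically in a two-channel aggregometer, following an earlier protocol.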

[2] = molecular target: DNA-dependent protein kinase catalytic subunit (Homo sapiens, UniProt P78527); experiment: Inhibition of DNA-PK using EPPLSQEAFADLWKK as substrate after 5 mins by ADP-Glo kinase assay
[3] = molecular target: Phosphatidylinositol 4,5-bisphosphate 3-kinase catalytic subunit gamma isoform (Homo sapiens, UniProt P48736); experiment: Inhibition of PI3Kgamma by HTRF assay in presence of ATP
[4] = molecular target: T1, Phosphatidylinositol 4,5-bisphosphate 3-kinase catalytic subunit delta isoform (Homo sapiens, UniProt O00329); experiment: Inhibition of PI3Kdelta by HTRF assay in presence of ATP
T1 sequence (O00329 whole entry): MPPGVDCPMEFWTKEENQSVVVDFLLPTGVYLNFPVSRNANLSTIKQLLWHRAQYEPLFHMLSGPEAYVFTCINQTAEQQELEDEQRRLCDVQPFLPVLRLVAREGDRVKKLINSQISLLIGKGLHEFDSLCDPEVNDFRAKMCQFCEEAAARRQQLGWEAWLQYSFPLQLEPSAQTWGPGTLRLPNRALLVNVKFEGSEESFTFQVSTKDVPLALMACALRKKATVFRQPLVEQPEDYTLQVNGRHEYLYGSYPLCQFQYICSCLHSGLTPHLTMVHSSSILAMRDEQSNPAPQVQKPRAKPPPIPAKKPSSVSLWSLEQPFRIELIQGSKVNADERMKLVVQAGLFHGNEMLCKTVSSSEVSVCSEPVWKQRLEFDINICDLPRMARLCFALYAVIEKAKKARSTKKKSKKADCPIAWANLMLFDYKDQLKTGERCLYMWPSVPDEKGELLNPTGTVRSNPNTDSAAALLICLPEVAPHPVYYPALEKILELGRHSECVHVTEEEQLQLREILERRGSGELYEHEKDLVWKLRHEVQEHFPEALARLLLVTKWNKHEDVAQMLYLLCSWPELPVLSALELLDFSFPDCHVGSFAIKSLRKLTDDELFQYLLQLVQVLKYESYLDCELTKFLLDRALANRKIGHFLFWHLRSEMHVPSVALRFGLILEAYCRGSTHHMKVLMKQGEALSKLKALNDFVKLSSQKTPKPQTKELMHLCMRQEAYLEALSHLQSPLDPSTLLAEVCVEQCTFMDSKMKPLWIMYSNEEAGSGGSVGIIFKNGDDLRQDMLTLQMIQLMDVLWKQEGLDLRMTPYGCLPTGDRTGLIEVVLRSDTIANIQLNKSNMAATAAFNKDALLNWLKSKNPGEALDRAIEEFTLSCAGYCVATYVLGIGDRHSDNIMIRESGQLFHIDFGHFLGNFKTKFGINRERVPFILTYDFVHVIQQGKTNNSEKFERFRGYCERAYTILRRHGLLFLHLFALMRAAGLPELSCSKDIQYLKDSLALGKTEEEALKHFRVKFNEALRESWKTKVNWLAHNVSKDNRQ

[5] = molecular target: Phosphatidylinositol 4,5-bisphosphate 3-kinase catalytic subunit beta isoform (Homo sapiens, UniProt P42338); experiment: Inhibition of PI3Kbeta by HTRF assay in presence of ATP
[6] = molecular target: Phosphatidylinositol 4,5-bisphosphate 3-kinase catalytic subunit alpha isoform (Homo sapiens, UniProt P42336); experiment: Inhibition of PI3Kalpha by HTRF assay in presence of ATP
Sequence of Phosphatidylinositol 4,5-bisphosphate 3-kinase catalytic subunit alpha isoform (P42336 whole entry, canonical isoform): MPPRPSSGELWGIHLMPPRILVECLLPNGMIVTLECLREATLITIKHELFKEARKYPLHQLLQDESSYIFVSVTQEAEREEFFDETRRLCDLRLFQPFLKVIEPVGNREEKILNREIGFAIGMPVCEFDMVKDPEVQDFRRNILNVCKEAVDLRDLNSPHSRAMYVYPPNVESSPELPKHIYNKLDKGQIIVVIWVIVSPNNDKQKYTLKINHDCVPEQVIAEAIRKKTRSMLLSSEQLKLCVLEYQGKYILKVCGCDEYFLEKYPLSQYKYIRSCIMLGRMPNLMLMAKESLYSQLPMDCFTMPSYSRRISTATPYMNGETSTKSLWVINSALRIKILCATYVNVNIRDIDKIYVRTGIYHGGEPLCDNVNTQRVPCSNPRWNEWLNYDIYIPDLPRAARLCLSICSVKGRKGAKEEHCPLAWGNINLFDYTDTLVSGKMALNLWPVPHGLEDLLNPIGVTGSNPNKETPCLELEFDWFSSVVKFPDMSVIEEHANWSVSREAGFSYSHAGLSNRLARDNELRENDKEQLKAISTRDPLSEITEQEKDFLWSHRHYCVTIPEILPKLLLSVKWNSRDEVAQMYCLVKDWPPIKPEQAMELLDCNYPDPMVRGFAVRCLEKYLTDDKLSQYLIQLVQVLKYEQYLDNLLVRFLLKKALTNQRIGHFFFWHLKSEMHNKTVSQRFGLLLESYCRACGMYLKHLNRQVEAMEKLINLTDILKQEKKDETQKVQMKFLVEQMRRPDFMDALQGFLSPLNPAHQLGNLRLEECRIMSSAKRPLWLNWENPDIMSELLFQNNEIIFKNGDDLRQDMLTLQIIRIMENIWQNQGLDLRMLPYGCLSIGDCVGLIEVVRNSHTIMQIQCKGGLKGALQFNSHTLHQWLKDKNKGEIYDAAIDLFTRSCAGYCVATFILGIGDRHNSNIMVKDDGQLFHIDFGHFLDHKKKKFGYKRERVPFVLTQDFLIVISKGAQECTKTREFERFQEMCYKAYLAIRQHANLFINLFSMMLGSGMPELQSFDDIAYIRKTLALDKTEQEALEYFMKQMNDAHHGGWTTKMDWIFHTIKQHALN

Sequence of Phosphatidylinositol 4,5-bisphosphate 3-kinase catalytic subunit beta isoform (P42338 whole entry, canonical isoform): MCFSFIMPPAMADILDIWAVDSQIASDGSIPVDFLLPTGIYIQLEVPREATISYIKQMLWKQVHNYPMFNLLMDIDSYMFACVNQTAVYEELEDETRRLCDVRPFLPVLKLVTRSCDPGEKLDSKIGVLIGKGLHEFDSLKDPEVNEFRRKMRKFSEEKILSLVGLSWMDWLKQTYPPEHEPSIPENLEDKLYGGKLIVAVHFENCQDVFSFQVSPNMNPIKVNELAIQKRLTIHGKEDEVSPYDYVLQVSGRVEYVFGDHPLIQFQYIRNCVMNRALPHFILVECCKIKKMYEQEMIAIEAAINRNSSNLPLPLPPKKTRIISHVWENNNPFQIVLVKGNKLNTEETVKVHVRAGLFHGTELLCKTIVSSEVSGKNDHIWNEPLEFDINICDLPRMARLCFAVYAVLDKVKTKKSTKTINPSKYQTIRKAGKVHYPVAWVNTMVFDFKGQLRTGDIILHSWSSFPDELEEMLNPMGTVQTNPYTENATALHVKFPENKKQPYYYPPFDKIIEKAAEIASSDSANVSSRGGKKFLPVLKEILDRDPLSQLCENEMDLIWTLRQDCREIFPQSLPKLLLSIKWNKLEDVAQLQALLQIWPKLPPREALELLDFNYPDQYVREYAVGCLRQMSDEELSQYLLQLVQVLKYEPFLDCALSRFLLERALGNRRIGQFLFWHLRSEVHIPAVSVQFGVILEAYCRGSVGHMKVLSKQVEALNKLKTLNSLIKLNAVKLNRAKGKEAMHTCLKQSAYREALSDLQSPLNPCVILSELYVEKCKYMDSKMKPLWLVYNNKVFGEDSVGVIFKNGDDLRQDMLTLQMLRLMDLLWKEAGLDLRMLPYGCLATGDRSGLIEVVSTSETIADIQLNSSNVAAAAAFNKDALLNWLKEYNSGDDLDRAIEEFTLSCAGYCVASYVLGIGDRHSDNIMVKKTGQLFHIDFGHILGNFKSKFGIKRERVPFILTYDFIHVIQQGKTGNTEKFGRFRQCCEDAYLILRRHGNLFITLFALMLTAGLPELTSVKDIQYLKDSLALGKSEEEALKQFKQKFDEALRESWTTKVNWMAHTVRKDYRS
Sequence of Phosphatidylinositol 4,5-bisphosphate 3-kinase catalytic subunit gamma isoform (P48736 whole entry, canonical isoform): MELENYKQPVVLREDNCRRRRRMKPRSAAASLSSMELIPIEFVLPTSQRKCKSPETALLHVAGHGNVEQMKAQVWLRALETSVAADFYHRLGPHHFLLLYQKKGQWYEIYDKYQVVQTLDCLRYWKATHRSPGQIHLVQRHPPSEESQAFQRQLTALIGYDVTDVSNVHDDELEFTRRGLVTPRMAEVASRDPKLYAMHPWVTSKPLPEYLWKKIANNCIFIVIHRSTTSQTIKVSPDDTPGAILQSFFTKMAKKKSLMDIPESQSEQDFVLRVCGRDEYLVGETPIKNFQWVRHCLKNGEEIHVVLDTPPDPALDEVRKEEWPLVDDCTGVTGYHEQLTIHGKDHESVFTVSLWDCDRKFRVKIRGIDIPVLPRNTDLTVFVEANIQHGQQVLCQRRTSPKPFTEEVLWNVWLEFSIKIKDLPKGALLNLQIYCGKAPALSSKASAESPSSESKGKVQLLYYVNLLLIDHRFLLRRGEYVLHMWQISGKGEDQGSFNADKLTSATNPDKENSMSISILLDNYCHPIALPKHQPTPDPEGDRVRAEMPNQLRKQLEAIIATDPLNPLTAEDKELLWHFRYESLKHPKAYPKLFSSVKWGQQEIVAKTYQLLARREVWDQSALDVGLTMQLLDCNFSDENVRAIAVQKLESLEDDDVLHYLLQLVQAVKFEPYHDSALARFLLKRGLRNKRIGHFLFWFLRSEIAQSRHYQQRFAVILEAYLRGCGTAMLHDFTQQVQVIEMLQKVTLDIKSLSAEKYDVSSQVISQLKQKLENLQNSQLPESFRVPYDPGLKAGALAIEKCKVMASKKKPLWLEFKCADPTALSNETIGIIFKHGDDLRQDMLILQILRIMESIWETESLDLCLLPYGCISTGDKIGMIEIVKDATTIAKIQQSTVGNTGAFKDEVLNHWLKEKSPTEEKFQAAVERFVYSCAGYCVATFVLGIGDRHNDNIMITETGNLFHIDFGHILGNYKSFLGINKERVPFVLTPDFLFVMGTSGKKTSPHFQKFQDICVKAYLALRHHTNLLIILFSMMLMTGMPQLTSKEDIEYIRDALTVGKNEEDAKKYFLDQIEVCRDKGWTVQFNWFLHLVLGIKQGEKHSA

Structure (SMILES) | IC50 [1] [µM] | IC50 [2] [µM] | also measured
O=c1nc(N(Cc2ccncc2)c2cccnc2)oc2cc(OCc3ccncc3)ccc12 | 55 |  | 
Cc1c(OCc2cccnc2)ccc2c(=O)nc(N(Cc3cccnc3)c3cccnc3)oc12 | 10 | 2.5 | 
O=c1nc(Nc2cccnc2)oc2ccccc12 | 90 |  | 
CN1CCN(CCOc2cccc3c(=O)nc(N4CCOCC4)oc23)CC1 |  | 1.7 | 
Cc1cccc2c(=O)nc(N(Cc3ccccn3)c3cccnc3)oc12 |  | 25.2 | 
O=c1nc(N(Cc2cccnc2)c2cccnc2)oc2c(-c3ccccc3)cccc12 | 65 |  | 
O=c1nc(N2CCOCC2)oc2c(OCc3ccccn3)cccc12 |  | 0.62 | 
O=c1nc(N2CCOCC2)oc2cc(OCc3cccnc3)ccc12 |  | 2.5 | 
Cc1c(OCc2ccccc2)ccc2c(=O)n(Cc3ccccc3)c(=O)oc12 | 85 |  | 
O=c1nc(N2CCOCC2)oc2c(OCc3ccncc3)cccc12 |  | 1.6 | 
O=c1nc(N(Cc2ccccn2)c2cccnc2)oc2cc(OCc3ccccn3)ccc12 |  | 5.7 | 
O=c1nc(N2CCOCC2)oc2cc(OCc3ccncc3)ccc12 |  | 4.2 | 
Cc1c(OCc2ccccn2)ccc2c(=O)nc(N(Cc3ccccn3)c3cccnc3)oc12 | 35 |  | 
Cc1c(OCc2ccccn2)ccc2c(=O)n(Cc3ccccn3)c(=O)oc12 | 85 |  | 
O=c1nc(N(Cc2ccccn2)c2cccnc2)oc2c(OCc3ccccn3)cccc12 |  | 7.8 | 
Cc1cccc2c(=O)nc(N(Cc3cccnc3)c3cccnc3)oc12 | 100 |  | 
O=c1nc(N(Cc2cccnc2)c2cccnc2)oc2cc(OCc3cccnc3)ccc12 |  | 14.8 | 
Cc1c(OCc2cccnc2)ccc2c(=O)nc(N3CCOCC3)oc12 |  | 0.28 | IC50 [3]: 0.72 µM; IC50 [4]: 2.02 µM; IC50 [5]: 0.14 µM; IC50 [6]: 0.13 µM
O=c1nc(Nc2cccnc2)oc2c(-c3ccccc3)cccc12 | 76 |  | 
O=c1nc(N(Cc2cccnc2)c2cccnc2)oc2c(OCc3cccnc3)cccc12 |  | 13.5 | 
O=c1nc(N2CCOCC2)oc2cc(OCc3ccccn3)ccc12 |  | 2.7 | 
Cc1c(OCc2ccncc2)ccc2c(=O)nc(N3CCOCC3)oc12 |  | 1.2 | 
O=c1nc(N2CCOCC2)oc2c(-c3ccccc3)cccc12 |  | 0.3 | IC50 [3]: 1.5 µM; IC50 [4]: 0.95 µM; IC50 [5]: 3.36 µM; IC50 [6]: 4.07 µM
Cc1c(OCCN2CCN(C)CC2)ccc2c(=O)nc(N3CCOCC3)oc12 |  | 0.5 | IC50 [3]: ≥ 100 µM; IC50 [4]: ≥ 100 µM; IC50 [5]: ≥ 100 µM; IC50 [6]: ≥ 100 µM
Cc1c(OCc2cccnc2)ccc2c(=O)n(Cc3cccnc3)c(=O)oc12 | 75 | 10 | 
Cc1c(OCc2ccccn2)ccc2c(=O)nc(N3CCOCC3)oc12 |  | 1.3 | 
CN1CCN(CCOc2ccc3c(=O)nc(N4CCOCC4)oc3c2)CC1 |  | 6.8 | 
O=c1nc(N2CCOCC2)oc2c(OCc3cccnc3)cccc12 |  | 0.36 | 
O=c1nc(N(Cc2ccncc2)c2cccnc2)oc2c(-c3ccccc3)cccc12 | 75 |  | 
